Test results from ChEMBL document CHEMBL4350955, “Novel Chemical Series of 5-Lipoxygenase-Activating Protein Inhibitors for Treatment of Coronary Artery Disease” (J Med Chem, 2019).
≈ marks a conversion by molar mass, not a printed value. Calls of active or inactive are those of the source. The rule behind the calls is not given here.

How the values were obtained:
[1] = Chemical stability of the compound; assay type: physicochemical
[2] = Distribution coefficient between octanol and sodium phosphate buffer, logD of the compound in pH 7.4 buffer by LC-MS/MS-based shake flask method
[3] = molecular target: T1, Arachidonate 5-lipoxygenase-activating protein (Homo sapiens) (UniProt P20292); assay: (§1) Inhibition of FLAP in human whole blood assessed as reduction in calcium ionophore-stimulated LTB4 production preincubated for 30 mins followed by calcium ionophore stimulation and measured after 20 mins by EIA; assay type: tissue-based
T1 sequence (whole entry): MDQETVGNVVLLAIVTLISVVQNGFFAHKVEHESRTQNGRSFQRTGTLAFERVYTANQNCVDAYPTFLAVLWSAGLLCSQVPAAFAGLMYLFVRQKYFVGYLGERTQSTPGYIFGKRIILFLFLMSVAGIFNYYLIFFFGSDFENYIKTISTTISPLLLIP

[4] = molecular target: T2, Arachidonate 5-lipoxygenase-activating protein (Homo sapiens, UniProt P20292); assay: as §1; assay type: tissue-based
T2 sequence (P20292 whole entry): T1 sequence (whole entry)

[5] = system: HepG2; assay: Induction of mitochondrial impairment in human HepG2 cells incubated for 24 hrs by CellTiter-Glo Luminescent Cell Viability Assay; assay type: cell-based; conditions: hepg2, 24 h
[6] = Clearance in Beagle dog at 0.004 to 0.1 umol/kg, iv or 0.1 to 1 umol/kg, po via gavage measured up to 79 hrs; assay type: ADME, organism-based, Canis lupus familiaris; conditions: in vivo
[7] = Genotoxicity in Salmonella typhimurium by Ames test; assay type: toxicity; conditions: salmonella enterica subsp. enterica serovar typhimurium
Outline: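 Two-strain Salmonella Ames test, with and without metabolic activation by rat liver S9 fraction; applied to amino pyrazole building blocks present in the series.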

[8] = Half-life in po or iv dosed Sprague-Dawley rat; assay type: ADME, organism-based; conditions: in vivo
[9] = Protein binding in human plasma assessed as unbound fraction by LC-MS based equilibrium dialysis analysis; assay type: ADME, cell-free
[10] = molecular target: CYP450 (Homo sapiens, UniProt P04798+P05177+P05181+P08684+P10632+P10635+P11509+P11712+P13584+P20813+P20815+P20853+P24462+P24903+P33260+P33261+P51589+P78329+P98187+Q02928+Q08477+Q16678+Q16696+Q5TCH4+Q6VVX0+Q7Z449+Q8TAV3+Q96SQ9+Q9HB55); assay: Inhibition of CYP450 assessed as maximum reduction in metabolite formation using coumarin based substrate by fluorescence assay; assay type: ADME, protein assay; conditions: probe coumarin based substrate
[11] = molecular target: ATP-binding cassette sub-family C member 2 (Rattus norvegicus, UniProt Q63120); assay: Inhibition of Sprague-Dawley rat Mrp2 expressed in baculovirus infected Sf21 insect cell vesicles assessed as reduction in CDF uptake by fluorescence assay
[12] = molecular target: Kv channel-interacting protein 2/Potassium voltage-gated channel subfamily D member 3 (Homo sapiens, UniProt Q9UK17+Q9NS61); assay: Inhibition of human Kv4.3/KChIP2 by Ion-work electrophysiology assay; assay type: protein-complex assay
[13] = Half-life in Beagle dog at 0.004 to 0.1 umol/kg, iv or 0.1 to 1 umol/kg, po via gavage measured up to 79 hrs; assay type: ADME, organism-based, Canis lupus familiaris; conditions: in vivo
[14] = Volume of distribution at steady state in po or iv dosed Sprague-Dawley rat; assay type: ADME, organism-based; conditions: in vivo, read-out: Vdss
[15] = system: L5178Y; assay: Genotoxicity in mouse L5178Y cells by micronucleus Assay; assay type: toxicity, cell-based
[16] = Metabolic stability in human hepatocytes assessed as parent compound remaining; assay type: ADME, cell-based, Hepatocyte
[17] = molecular target: Aryl hydrocarbon receptor (Homo sapiens, UniProt P35869); assay: Agonist activity at AhR in human HepG2 cells assessed as induction of CYP1A1 activity at 0.001 to 30 uM measured after 24 hrs by immunocytochemistry analysis; assay type: ADME, cell-based; conditions: hepg2, 24 h
[18] = Selectivity ratio of inhibition of COX-1 in human whole blood to Inhibition of 5-lipoxygenase (unknown origin)
[19] = Intrinsic clearance in cryopreserved human hepatocytes assessed as per million cells at 1 uM measured up to 60 mins by LC-MS/MS analysis; assay type: ADME, cell-based, Hepatocyte; conditions: read-out: CLH
[20] = molecular target: Potassium voltage-gated channel subfamily A member 5 (Homo sapiens, UniProt P22460); assay: Inhibition of human Kv1.5 by Ion-work electrophysiology assay
[21] = molecular target: Voltage-dependent T-type calcium channel subunit alpha-1H (Homo sapiens) (UniProt O95180); assay: Inhibition of human Cav3.2 by Ion-work electrophysiology assay
[22] = Oral bioavailability in Beagle dog at 0.1 to 1 umol/kg administered twice daily via gavage for 3 days and measured up to 79 hrs; assay type: ADME, organism-based, Canis lupus familiaris; conditions: in vivo
[23] = molecular target: Sodium channel protein type 5 subunit alpha (Homo sapiens, UniProt Q14524); assay: Inhibition of human NaV1.5 by Ion-work electrophysiology assay
[24] = molecular target: Prostaglandin G/H synthase 2 (Homo sapiens, UniProt P35354); assay: Inhibition of COX-2 in human whole blood assessed as reduction in LPS-stimulated prostaglandin E2 production preincubated for 15 mins followed by LPS stimulation and measured after overnight incubation by EIA; assay type: tissue-based
[25] = molecular target: Prostaglandin G/H synthase 1 (Homo sapiens, UniProt P23219); assay: Inhibition of COX-1 in human whole blood assessed as reduction in calcium ionophore-stimulated thromboxane B2 production preincubated for 30 mins followed by calcium ionophore stimulation and measured after 20 mins by EIA; assay type: tissue-based
[26] = molecular target: Potassium/sodium hyperpolarization-activated cyclic nucleotide-gated channel 4 (Homo sapiens, UniProt Q9Y3Q4); assay: Inhibition of human HCN4 by Ion-work electrophysiology assay
[27] = molecular target: Polyunsaturated fatty acid lipoxygenase ALOX15 (Homo sapiens, UniProt P16050); assay: Inhibition of 15-lipoxygenase (unknown origin)
[28] = molecular target: Potassium voltage-gated channel subfamily E member 1 (Homo sapiens, UniProt P15382); assay: Inhibition of human IKs by IonWork electrophysiology method
[29] = Selectivity ratio of inhibition of COX-2 in human whole blood to Inhibition of 5-lipoxygenase (unknown origin)
[30] = organism: Canis familiaris; assay: Ex vivo inhibition of FLAP in Beagle dog assessed as reduction in ionophore-stimulated LTB4 production by EIA; assay type: functional, organism-based; conditions: Canis lupus familiaris
[31] = physchem; conditions: phosphate buffer, pH 7.4
[32] = molecular target: Polyunsaturated fatty acid lipoxygenase ALOX12 (Homo sapiens, UniProt P18054); assay: Inhibition of 12-lipoxygenase (unknown origin)
[33] = Protein binding in Sprague-Dawley rat plasma assessed as unbound fraction by LC-MS based equilibrium dialysis analysis; assay type: ADME, cell-free
[34] = Inhibition of FLAP in Beagle dog whole blood assessed as reduction in calcium ionophore-stimulated LTB4 production preincubated for 30 mins followed by calcium ionophore stimulation and measured after 20 mins by EIA; assay type: tissue-based; conditions: Canis lupus familiaris
[35] = molecular target: T2, Arachidonate 5-lipoxygenase-activating protein; assay: Inhibition of [3H]MK0591 binding to human FLAP expressed in […] cell membranes measured after 60 to 80 mins by scintillation counting method
[36] = Volume of distribution in Beagle dog at 0.004 to 0.1 umol/kg, iv or 0.1 to 1 umol/kg, po via gavage measured up to 79 hrs; assay type: ADME, organism-based, Canis lupus familiaris; conditions: in vivo
[37] = Bioavailability in po dosed Sprague-Dawley rat; assay type: ADME, organism-based; conditions: in vivo
[38] = molecular target: Bile salt export pump (Homo sapiens, UniProt O95342); assay: Inhibition of recombinant human BSEP expressed in baculovirus infected Sf21 insect cell vesicles assessed as reduction in NBD-taurocholate uptake by fluorescence assay; assay type: ADME
[39] = Ratio of drug level in blood to plasma in human at 10 uM incubated for 30 mins by LC-MS/MS analysis; assay type: ADME, cell-free
[40] = Inhibition of phospholipidosis in rat H42EC3 cells assessed as reduction in NBD-PE accumulation by SYTOX orange staining-based high content imaging analysis; assay type: cell-based
[41] = molecular target: Polyunsaturated fatty acid 5-lipoxygenase (Homo sapiens, UniProt P09917); assay: Inhibition of 5-lipoxygenase (unknown origin)
[42] = Apparent permeability across apical to basolateral side in human Caco2 cells; conditions: Caco-2
[43] = Cytotoxicity against human THLE cells incubated for 24 hrs by MTS assay; assay type: cell-based
[44] = Clearance in po or iv dosed Sprague-Dawley rat; assay type: ADME, organism-based; conditions: in vivo
[45] = molecular target: Voltage-gated inwardly rectifying potassium channel KCNH2 (Homo sapiens, UniProt Q12809); assay: Inhibition of human ERG by high-throughput electrophysiology assay
[46] = Drug absorption in Beagle dog at 0.004 to 0.1 umol/kg, iv or 0.1 to 1 umol/kg, po via gavage measured up to 79 hrs; assay type: ADME, organism-based, Canis lupus familiaris; conditions: in vivo

Chain of Prostaglandin G/H synthase 2 (P35354 whole entry): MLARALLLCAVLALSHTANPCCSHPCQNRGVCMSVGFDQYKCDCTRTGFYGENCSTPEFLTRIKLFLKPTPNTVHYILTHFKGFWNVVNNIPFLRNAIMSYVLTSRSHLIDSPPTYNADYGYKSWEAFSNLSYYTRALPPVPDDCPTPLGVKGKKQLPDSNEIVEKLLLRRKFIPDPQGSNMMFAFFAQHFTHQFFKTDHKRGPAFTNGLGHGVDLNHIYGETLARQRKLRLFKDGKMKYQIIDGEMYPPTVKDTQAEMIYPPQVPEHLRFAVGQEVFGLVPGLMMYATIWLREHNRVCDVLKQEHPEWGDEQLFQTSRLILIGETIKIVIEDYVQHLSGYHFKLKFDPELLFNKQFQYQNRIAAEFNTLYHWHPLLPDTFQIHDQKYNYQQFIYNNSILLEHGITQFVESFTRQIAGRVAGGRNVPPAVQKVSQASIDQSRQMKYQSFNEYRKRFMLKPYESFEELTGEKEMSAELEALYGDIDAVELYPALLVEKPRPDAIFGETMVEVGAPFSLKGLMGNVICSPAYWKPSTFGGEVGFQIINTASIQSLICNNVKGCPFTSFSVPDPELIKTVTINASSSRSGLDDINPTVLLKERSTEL
Chain of Polyunsaturated fatty acid 5-lipoxygenase (P09917 whole entry): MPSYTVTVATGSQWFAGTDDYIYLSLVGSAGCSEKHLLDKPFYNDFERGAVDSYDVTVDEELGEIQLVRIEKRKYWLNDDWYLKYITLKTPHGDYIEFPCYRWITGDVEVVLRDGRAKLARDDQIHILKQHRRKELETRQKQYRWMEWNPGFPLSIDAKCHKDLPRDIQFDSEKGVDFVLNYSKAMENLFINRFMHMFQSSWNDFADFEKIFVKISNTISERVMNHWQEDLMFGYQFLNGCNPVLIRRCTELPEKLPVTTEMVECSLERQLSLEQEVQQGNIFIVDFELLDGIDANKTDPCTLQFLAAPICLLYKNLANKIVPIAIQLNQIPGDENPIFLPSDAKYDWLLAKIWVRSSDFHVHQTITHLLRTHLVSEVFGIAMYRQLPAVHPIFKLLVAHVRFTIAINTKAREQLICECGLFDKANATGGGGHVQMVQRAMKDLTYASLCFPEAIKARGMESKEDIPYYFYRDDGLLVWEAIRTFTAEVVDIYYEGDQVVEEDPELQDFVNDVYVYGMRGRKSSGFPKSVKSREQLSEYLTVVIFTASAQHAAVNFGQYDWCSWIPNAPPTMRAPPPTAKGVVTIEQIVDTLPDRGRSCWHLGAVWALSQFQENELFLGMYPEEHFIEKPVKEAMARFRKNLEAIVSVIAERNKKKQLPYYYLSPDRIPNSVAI
Chain of Prostaglandin G/H synthase 1 (P23219 whole entry): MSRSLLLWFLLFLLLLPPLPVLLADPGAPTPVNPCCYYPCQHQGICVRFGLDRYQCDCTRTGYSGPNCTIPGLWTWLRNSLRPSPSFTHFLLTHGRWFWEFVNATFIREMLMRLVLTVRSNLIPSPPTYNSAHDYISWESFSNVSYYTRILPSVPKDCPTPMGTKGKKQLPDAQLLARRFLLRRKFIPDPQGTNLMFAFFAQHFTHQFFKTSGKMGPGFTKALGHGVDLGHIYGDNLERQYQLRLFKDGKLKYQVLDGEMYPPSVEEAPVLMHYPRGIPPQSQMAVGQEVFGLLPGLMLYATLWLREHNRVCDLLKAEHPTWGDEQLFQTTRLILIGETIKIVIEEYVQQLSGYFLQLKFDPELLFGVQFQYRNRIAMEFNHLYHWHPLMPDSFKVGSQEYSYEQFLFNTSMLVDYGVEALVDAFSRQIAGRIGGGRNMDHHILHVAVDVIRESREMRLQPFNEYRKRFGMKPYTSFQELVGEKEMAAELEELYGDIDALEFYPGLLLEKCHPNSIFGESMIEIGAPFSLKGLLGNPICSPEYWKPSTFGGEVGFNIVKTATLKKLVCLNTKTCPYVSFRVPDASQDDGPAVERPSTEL
Chain of Aryl hydrocarbon receptor (P35869 whole entry): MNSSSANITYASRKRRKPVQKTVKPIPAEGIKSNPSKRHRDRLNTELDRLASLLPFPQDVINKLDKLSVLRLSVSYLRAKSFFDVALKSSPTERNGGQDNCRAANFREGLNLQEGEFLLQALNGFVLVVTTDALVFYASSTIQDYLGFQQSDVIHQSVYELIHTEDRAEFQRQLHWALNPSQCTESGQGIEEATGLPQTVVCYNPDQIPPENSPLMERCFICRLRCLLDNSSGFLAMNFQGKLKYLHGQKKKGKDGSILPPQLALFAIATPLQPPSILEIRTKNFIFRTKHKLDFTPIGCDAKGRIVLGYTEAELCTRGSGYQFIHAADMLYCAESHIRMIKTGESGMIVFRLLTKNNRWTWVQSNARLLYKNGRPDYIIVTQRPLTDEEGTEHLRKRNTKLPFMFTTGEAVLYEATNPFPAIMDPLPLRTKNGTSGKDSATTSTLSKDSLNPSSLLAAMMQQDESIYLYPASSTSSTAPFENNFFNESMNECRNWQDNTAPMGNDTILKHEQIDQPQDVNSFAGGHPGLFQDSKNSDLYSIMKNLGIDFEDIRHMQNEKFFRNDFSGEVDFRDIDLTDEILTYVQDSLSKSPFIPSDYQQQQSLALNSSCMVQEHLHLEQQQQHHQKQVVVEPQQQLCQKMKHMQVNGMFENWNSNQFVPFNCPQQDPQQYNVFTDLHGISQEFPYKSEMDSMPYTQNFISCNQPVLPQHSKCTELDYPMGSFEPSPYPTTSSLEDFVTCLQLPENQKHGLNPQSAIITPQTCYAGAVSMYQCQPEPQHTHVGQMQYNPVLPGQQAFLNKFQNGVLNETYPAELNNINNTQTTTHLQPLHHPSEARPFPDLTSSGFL
Chain of Potassium voltage-gated channel subfamily A member 5 (P22460 whole entry): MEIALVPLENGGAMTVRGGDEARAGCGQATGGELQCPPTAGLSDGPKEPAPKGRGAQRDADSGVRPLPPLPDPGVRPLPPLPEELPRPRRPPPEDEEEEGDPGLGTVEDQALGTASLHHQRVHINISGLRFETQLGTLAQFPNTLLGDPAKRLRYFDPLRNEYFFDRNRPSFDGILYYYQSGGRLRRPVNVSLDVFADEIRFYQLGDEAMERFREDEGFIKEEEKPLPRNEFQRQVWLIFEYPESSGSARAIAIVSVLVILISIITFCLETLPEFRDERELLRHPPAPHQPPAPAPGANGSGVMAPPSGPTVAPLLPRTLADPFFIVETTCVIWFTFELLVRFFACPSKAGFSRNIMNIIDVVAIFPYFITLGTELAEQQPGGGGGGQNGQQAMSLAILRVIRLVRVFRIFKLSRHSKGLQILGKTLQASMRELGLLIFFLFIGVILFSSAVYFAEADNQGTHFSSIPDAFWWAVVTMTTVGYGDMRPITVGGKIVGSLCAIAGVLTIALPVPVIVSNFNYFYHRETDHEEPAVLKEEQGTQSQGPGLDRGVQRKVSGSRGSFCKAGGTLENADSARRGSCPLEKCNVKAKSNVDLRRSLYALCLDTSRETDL
Chain of Bile salt export pump (O95342 whole entry): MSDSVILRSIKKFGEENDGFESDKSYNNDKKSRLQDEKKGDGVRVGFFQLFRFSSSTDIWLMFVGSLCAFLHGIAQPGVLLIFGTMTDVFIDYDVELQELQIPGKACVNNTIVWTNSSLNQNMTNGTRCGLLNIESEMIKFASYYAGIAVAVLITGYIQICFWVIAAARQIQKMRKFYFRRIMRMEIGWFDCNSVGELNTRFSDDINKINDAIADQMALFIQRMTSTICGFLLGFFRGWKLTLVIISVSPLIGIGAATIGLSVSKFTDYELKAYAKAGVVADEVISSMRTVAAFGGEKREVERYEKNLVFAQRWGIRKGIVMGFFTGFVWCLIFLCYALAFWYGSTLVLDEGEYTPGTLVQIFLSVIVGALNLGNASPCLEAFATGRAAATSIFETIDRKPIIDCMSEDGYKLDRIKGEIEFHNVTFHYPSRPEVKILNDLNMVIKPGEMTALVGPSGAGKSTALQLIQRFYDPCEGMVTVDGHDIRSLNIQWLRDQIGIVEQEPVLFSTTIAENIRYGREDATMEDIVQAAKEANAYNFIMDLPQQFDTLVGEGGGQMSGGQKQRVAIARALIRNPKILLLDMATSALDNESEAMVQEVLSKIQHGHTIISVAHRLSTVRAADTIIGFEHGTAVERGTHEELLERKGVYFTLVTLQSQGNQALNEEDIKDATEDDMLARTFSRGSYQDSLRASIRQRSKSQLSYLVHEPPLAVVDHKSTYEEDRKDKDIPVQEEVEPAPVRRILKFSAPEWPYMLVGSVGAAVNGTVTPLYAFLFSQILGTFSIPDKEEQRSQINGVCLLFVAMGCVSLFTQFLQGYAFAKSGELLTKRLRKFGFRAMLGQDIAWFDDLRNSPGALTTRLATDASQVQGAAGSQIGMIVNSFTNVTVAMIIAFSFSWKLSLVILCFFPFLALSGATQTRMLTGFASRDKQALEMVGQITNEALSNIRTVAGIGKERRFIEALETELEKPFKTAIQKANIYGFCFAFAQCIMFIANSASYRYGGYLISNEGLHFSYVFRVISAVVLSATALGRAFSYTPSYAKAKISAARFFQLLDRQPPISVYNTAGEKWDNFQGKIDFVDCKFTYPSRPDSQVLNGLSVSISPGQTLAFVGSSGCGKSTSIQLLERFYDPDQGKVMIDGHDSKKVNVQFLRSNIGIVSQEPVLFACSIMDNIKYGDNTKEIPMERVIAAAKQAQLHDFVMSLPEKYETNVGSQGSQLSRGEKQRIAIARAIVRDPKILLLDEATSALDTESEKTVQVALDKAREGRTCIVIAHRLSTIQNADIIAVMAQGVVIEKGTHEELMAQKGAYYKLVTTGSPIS

Cn1cc(NC(=O)[C@@H]2CCCC[C@H]2C(=O)c2ccc(-c3ccn[nH]3)cc2)c(OC(F)F)n1
Stability [1]: Unstable | logD [2]: 3

Cc1cc(-c2ccc(C(=O)[C@@H]3CCCC[C@H]3C(=O)Nc3cn(C)nc3C)cc2)n[nH]1
fpIC50 [3]: 8.1 | IC50 [4]: 0.0631 µM | Activity [5]: Non-Toxic | clearance [6]: 3.33 mL/min/kg | Activity [7]: Non-Toxic | half-life [8]: 4.5 h | fraction unbound [9]: 0.11 | IC50 [10]: > 25.1 µM | inhibition (INH) [11]: Not Active | inhibition (INH) [12]: Not Active | logD [2]: 3 | half-life [13]: 3.4 h | Vd [14]: 0.83 L/kg | Activity [15]: Non-Toxic | Stability [16]: 72% | Activity [17]: Not Active | Selectivity ratio [18]: >= 100 | hepatocyte CLint at 1 µM [19]: 4 µL/min/1e6 cells | inhibition (INH) [20]: Not Active | inhibition [21]: inactive | bioavailability [22]: 51% | inhibition (INH) [23]: Not Active | inhibition (INH) [24]: Not Active | inhibition (INH) [25]: Not Active | inhibition (INH) [26]: Not Active | inhibition (INH) [27]: Not Active | inhibition (INH) [28]: Not Active | Selectivity ratio [29]: >= 100 | IC50 [30]: 0.034 µM | inhibition [30]: Dose-dependent effect | solubility at 24 h [31]: 225 µM (≈ 91.2 µg/mL) | inhibition (INH) [32]: Not Active | fraction unbound [33]: 0.043 | IC50 [34]: 0.028 µM | IC50 [35]: 0.0631 µM | Vd [36]: 0.98 L/kg | bioavailability [37]: 47% | IC50 [38]: 120 µM | blood plasma ratio at 0.5 h, 10 µM [39]: 0.74 | EC50 [40]: 32 µM | inhibition (INH) [41]: Not Active | Papp A→B [42]: 20 ×10⁻⁶ cm/s | Activity [43]: Non-Toxic | clearance [44]: 6 mL/min/kg | IC50 [45]: > 100 µM | ka [46]: 5.3 h⁻¹
